Data from ChEMBL document CHEMBL3616399, “Design, synthesis, and structure-activity relationship studies of novel thienopyrrolidone derivatives with strong antifungal activity against Aspergillus fumigates” (Eur J Med Chem, 2015).
In brackets after ≈: the same amount, converted by molar mass.

How the values were obtained:
[1] = system: Cryptococcus neoformans; test: Antifungal activity against Cryptococcus neoformans 32609 after 72 hrs by serial dilution method; assay type: functional; details: Cryptococcus neoformans, 32609, 72 h
How it was run: (§1)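 MIC by broth serial dilution per NCCLS/CLSI (M27-A3 yeasts, M38-A2 filamentous) in 96-well plates; ATCC strains plus clinical isolates; C. parapsilosis 22019 run as quality-control strain in every assay. Compounds dissolved in DMSO, serially diluted in growth medium; incubation 35 °C; MIC read at 24 h (Candida), 48 h (A. fumigatus), 72 h (C. neoformans).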

[2] = system: Candida albicans; test: Antifungal activity against Candida albicans Y0109 after 24 hrs by serial dilution method; assay type: functional; details: Y0109, 24 h; how it was run: as §1
[3] = system: Candida parapsilosis; test: Antifungal activity against Candida parapsilosis 22019 after 24 hrs by serial dilution method; assay type: functional; details: Lodderomyces parapsilosis, 22019, 24 h; how it was run: as §1
[4] = system: Nakaseomyces glabratus; test: Antifungal activity against Candida glabrata 537 after 24 hrs by serial dilution method; assay type: functional; details: Nakaseomyces glabratus, 537, 24 h; how it was run: as §1
[5] = system: Aspergillus fumigatus; test: Antifungal activity against Aspergillus fumigatus 7544 after 48 hrs by serial dilution method; assay type: functional; details: Aspergillus fumigatus, 7544, 48 h; how it was run: as §1
[6] = system: Candida albicans; test: Antifungal activity against Candida albicans SC5314 after 24 hrs by serial dilution method; assay type: functional; details: SC5314, 24 h; how it was run: as §1
[7] = system: Liver microsome; test: Intrinsic clearance in human liver microsomes assessed per mg of protein at 0.1 uM measured up to 60 mins by MS analysis; details: 1 h

C[C@@H](N1CCn2nc(-c3ccc(C#N)nc3)nc2C1)[C@](O)(Cn1cncn1)c1ccc(F)cc1F
MIC [1]: 0.0625 µg/mL (≈ 0.131 µM)
MIC [2]: 0.0156 µg/mL (≈ 0.0327 µM)
MIC [3]: 0.0156 µg/mL (≈ 0.0327 µM)
MIC [4]: 0.0156 µg/mL (≈ 0.0327 µM)
MIC [5]: 2 µg/mL (≈ 4.19 µM)
MIC [6]: 0.0156 µg/mL (≈ 0.0327 µM)

C[C@@H](N1CCc2nc(-c3cncnc3)sc2C1)[C@](O)(Cn1cncn1)c1ccc(F)cc1F
MIC [1]: 0.0625 µg/mL (≈ 0.133 µM)
MIC [2]: 0.0625 µg/mL (≈ 0.133 µM)
MIC [3]: 0.0625 µg/mL (≈ 0.133 µM)
MIC [4]: 0.0625 µg/mL (≈ 0.133 µM)
MIC [5]: 2 µg/mL (≈ 4.26 µM)
MIC [6]: 0.0312 µg/mL (≈ 0.0666 µM)

C[C@@H](N1CCc2sc(-c3ccncc3)cc2C1)[C@](O)(Cn1cncn1)c1ccc(F)cc1F
MIC [1]: 0.5 µg/mL (≈ 1.07 µM)
MIC [2]: 0.5 µg/mL (≈ 1.07 µM)
MIC [3]: 0.5 µg/mL (≈ 1.07 µM)
MIC [4]: 4 µg/mL (≈ 8.56 µM)
MIC [5]: > 32 µg/mL
MIC [6]: 0.25 µg/mL (≈ 0.535 µM)

C[C@@H](N1CCc2cc(-c3cncnc3)sc2C1)[C@](O)(Cn1cncn1)c1ccc(F)cc1F
MIC [1]: 0.125 µg/mL (≈ 0.267 µM)
MIC [2]: 0.125 µg/mL (≈ 0.267 µM)
MIC [3]: 0.125 µg/mL (≈ 0.267 µM)
MIC [4]: 1 µg/mL (≈ 2.13 µM)
MIC [5]: 32 µg/mL (≈ 68.3 µM)
MIC [6]: 0.25 µg/mL (≈ 0.534 µM)

C[C@@H](N1Cc2sc(Br)cc2C1=O)[C@](O)(Cn1cncn1)c1ccc(F)cc1F
MIC [1]: 0.125 µg/mL (≈ 0.266 µM)
MIC [2]: 0.0625 µg/mL (≈ 0.133 µM)
MIC [3]: 0.0625 µg/mL (≈ 0.133 µM)
MIC [4]: 0.125 µg/mL (≈ 0.266 µM)
MIC [5]: 32 µg/mL (≈ 68.2 µM)
MIC [6]: 0.0312 µg/mL (≈ 0.0666 µM)

C[C@@H](N1Cc2sc(-c3ccccc3)cc2C1=O)[C@](O)(Cn1cncn1)c1ccc(F)cc1F
MIC [1]: 0.0625 µg/mL (≈ 0.134 µM)
MIC [2]: 0.0312 µg/mL (≈ 0.067 µM)
MIC [3]: 0.0312 µg/mL (≈ 0.067 µM)
MIC [4]: 0.0625 µg/mL (≈ 0.134 µM)
MIC [5]: 32 µg/mL (≈ 68.6 µM)
MIC [6]: 0.0156 µg/mL (≈ 0.0334 µM)

C[C@@H](N1Cc2sc(-c3ccncc3)cc2C1=O)[C@](O)(Cn1cncn1)c1ccc(F)cc1F
MIC [1]: 0.0156 µg/mL (≈ 0.0334 µM)
MIC [2]: 0.0156 µg/mL (≈ 0.0334 µM)
MIC [3]: 0.0312 µg/mL (≈ 0.0668 µM)
MIC [4]: 0.0625 µg/mL (≈ 0.134 µM)
MIC [5]: > 64 µg/mL
MIC [6]: 0.0156 µg/mL (≈ 0.0334 µM)

C[C@@H](N1Cc2sc(-c3cccnc3)cc2C1=O)[C@](O)(Cn1cncn1)c1ccc(F)cc1F
MIC [1]: 0.0156 µg/mL (≈ 0.0334 µM)
MIC [2]: 0.0156 µg/mL (≈ 0.0334 µM)
MIC [3]: 0.0156 µg/mL (≈ 0.0334 µM)
MIC [4]: 0.0156 µg/mL (≈ 0.0334 µM)
MIC [5]: 16 µg/mL (≈ 34.2 µM)
MIC [6]: 0.0156 µg/mL (≈ 0.0334 µM)

C[C@@H](N1Cc2sc(-c3cncnc3)cc2C1=O)[C@](O)(Cn1cncn1)c1ccc(F)cc1F
MIC [1]: 0.0078 µg/mL (≈ 0.0166 µM)
MIC [2]: 0.0156 µg/mL (≈ 0.0333 µM)
MIC [3]: 0.0156 µg/mL (≈ 0.0333 µM)
MIC [4]: 0.0156 µg/mL (≈ 0.0333 µM)
MIC [5]: 32 µg/mL (≈ 68.3 µM)
MIC [6]: 0.0156 µg/mL (≈ 0.0333 µM)

C[C@@H](N1Cc2sc(-c3ccc(C#N)nc3)cc2C1=O)[C@](O)(Cn1cncn1)c1ccc(F)cc1F
MIC [1]: 0.0156 µg/mL (≈ 0.0317 µM)
MIC [2]: 0.0156 µg/mL (≈ 0.0317 µM)
MIC [3]: 0.0156 µg/mL (≈ 0.0317 µM)
MIC [4]: 0.0625 µg/mL (≈ 0.127 µM)
MIC [5]: 32 µg/mL (≈ 65 µM)
MIC [6]: 0.0156 µg/mL (≈ 0.0317 µM)

COc1ccc(-c2cc3c(s2)CN([C@H](C)[C@](O)(Cn2cncn2)c2ccc(F)cc2F)C3=O)cn1
MIC [1]: 0.0156 µg/mL (≈ 0.0314 µM)
MIC [2]: 0.0156 µg/mL (≈ 0.0314 µM)
MIC [3]: 0.0156 µg/mL (≈ 0.0314 µM)
MIC [4]: 0.0156 µg/mL (≈ 0.0314 µM)
MIC [5]: 64 µg/mL (≈ 129 µM)
MIC [6]: 0.0156 µg/mL (≈ 0.0314 µM)

C[C@@H](N1Cc2sc(-c3cncc(F)c3)cc2C1=O)[C@](O)(Cn1cncn1)c1ccc(F)cc1F
MIC [1]: 0.0078 µg/mL (≈ 0.0161 µM)
MIC [2]: 0.0156 µg/mL (≈ 0.0321 µM)
MIC [3]: 0.0156 µg/mL (≈ 0.0321 µM)
MIC [4]: 0.0625 µg/mL (≈ 0.129 µM)
MIC [5]: > 64 µg/mL
MIC [6]: 0.0078 µg/mL (≈ 0.0161 µM)

COc1ncc(-c2cc3c(s2)CN([C@H](C)[C@](O)(Cn2cncn2)c2ccc(F)cc2F)C3=O)cn1
MIC [1]: 0.0156 µg/mL (≈ 0.0313 µM)
MIC [2]: 0.0156 µg/mL (≈ 0.0313 µM)
MIC [3]: 0.0156 µg/mL (≈ 0.0313 µM)
MIC [4]: 0.0156 µg/mL (≈ 0.0313 µM)
MIC [5]: 16 µg/mL (≈ 32.1 µM)
MIC [6]: 0.0156 µg/mL (≈ 0.0313 µM)

C[C@@H](N1Cc2cc(Br)sc2C1=O)[C@](O)(Cn1cncn1)c1ccc(F)cc1F
MIC [1]: 0.0625 µg/mL (≈ 0.133 µM)
MIC [2]: 0.0156 µg/mL (≈ 0.0332 µM)
CLH [7]: 5 µL/min/mg
MIC [3]: 0.0156 µg/mL (≈ 0.0332 µM)
MIC [4]: 0.0625 µg/mL (≈ 0.133 µM)
MIC [5]: 0.25 µg/mL (≈ 0.533 µM)
MIC [6]: 0.0156 µg/mL (≈ 0.0332 µM)

C[C@@H](N1Cc2cc(-c3ccccc3)sc2C1=O)[C@](O)(Cn1cncn1)c1ccc(F)cc1F
MIC [1]: 0.0625 µg/mL (≈ 0.134 µM)
MIC [2]: 0.0312 µg/mL (≈ 0.067 µM)
MIC [3]: 0.0625 µg/mL (≈ 0.134 µM)
MIC [4]: 0.125 µg/mL (≈ 0.268 µM)
MIC [5]: 8 µg/mL (≈ 17.1 µM)
MIC [6]: 0.0156 µg/mL (≈ 0.0334 µM)

Cc1ccc(-c2cc3c(s2)C(=O)N([C@H](C)[C@](O)(Cn2cncn2)c2ccc(F)cc2F)C3)cc1
MIC [1]: 0.0625 µg/mL (≈ 0.13 µM)
MIC [2]: 0.0312 µg/mL (≈ 0.065 µM)
MIC [3]: 0.0625 µg/mL (≈ 0.13 µM)
MIC [4]: 0.0625 µg/mL (≈ 0.13 µM)
MIC [5]: 4 µg/mL (≈ 8.32 µM)
MIC [6]: 0.0312 µg/mL (≈ 0.065 µM)

Cc1cccc(-c2cc3c(s2)C(=O)N([C@H](C)[C@](O)(Cn2cncn2)c2ccc(F)cc2F)C3)c1
MIC [1]: 0.125 µg/mL (≈ 0.26 µM)
MIC [2]: 0.0625 µg/mL (≈ 0.13 µM)
MIC [3]: 0.125 µg/mL (≈ 0.26 µM)
MIC [4]: 0.0625 µg/mL (≈ 0.13 µM)
MIC [5]: 4 µg/mL (≈ 8.32 µM)
MIC [6]: 0.0625 µg/mL (≈ 0.13 µM)

COc1ccc(-c2cc3c(s2)C(=O)N([C@H](C)[C@](O)(Cn2cncn2)c2ccc(F)cc2F)C3)cc1
MIC [1]: 0.0625 µg/mL (≈ 0.126 µM)
MIC [2]: 0.0156 µg/mL (≈ 0.0314 µM)
MIC [3]: 0.0625 µg/mL (≈ 0.126 µM)
MIC [4]: 0.0625 µg/mL (≈ 0.126 µM)
MIC [5]: 4 µg/mL (≈ 8.06 µM)
MIC [6]: 0.0156 µg/mL (≈ 0.0314 µM)
